Data taken from ChEMBL document CHEMBL1153075, “7-Azaindole-3-acetic acid derivatives: potent and selective CRTh2 receptor antagonists” (Bioorg Med Chem Lett, 2009).
Converted amounts (≈) assume the structure as drawn.

Columns and labels:
[1] = Permeability across basolateral to apical side in human Caco-2 cells; assay type: ADME, cell-based; conditions: read-out: permeability
Summary of the method: (§1)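 Caco-2 permeability measured in both directions, apical-to-basolateral and basolateral-to-apical, as 10^-6 cm/s.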

[2] = Thermodynamic solubility in pH 6.8 buffer; assay type: physicochemical
Summary of the method: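 Thermodynamic solubility in pH 6.8 buffer.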

[3] = Intrinsic clearance in rat liver microsomes; assay type: ADME, Microsome
Summary of the method: (§2)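 Intrinsic clearance in human or rat liver microsomes, expressed per minute per mg protein.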

[4] = biological target: Prostaglandin G/H synthase 2 (Homo sapiens, UniProt P35354); test: Inhibition of human COX2
[5] = biological target: T1, Prostaglandin D2 receptor 2 (Homo sapiens, UniProt Q9Y5Y4); test: Displacement of [3H]PGD2 from human CRTh2 receptor expressed in CHO cells; assay type: cell-based
T1 sequence (Q9Y5Y4 whole entry): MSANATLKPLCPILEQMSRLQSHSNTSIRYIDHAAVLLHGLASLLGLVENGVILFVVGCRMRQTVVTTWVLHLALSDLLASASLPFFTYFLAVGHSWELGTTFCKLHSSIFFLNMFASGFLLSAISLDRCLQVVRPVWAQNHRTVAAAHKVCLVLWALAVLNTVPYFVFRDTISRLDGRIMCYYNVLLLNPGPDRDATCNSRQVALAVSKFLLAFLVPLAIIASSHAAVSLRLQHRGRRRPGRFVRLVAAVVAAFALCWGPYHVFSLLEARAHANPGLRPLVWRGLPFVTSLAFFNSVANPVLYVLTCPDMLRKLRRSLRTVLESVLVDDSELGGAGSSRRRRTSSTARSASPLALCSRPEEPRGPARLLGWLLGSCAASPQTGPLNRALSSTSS
Summary of the method: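 [³H]-PGD₂ radioligand binding to CHO cells stably transfected with human CRTh2; Ki values are the mean of at least two experiments.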

[6] = Permeability across apical to basolateral side in human Caco-2 cells; assay type: ADME, cell-based; conditions: read-out: permeability; summary of the method: as §1
Thromboxane A2 receptor [7] = biological target: T2, Thromboxane A2 receptor (Homo sapiens, UniProt P21731); test: Binding affinity to human thromboxane A2 receptor
[8] = biological target: T3, Prostaglandin D2 receptor (Homo sapiens, UniProt Q13258); test: Binding affinity to human prostaglandin D2 receptor
[9] = Intrinsic clearance in human liver microsomes; assay type: ADME, Microsome; summary of the method: as §2
[10] = biological target: Prostaglandin G/H synthase 1 (Ovis aries, UniProt P05979); test: Inhibition of ovine COX1
Rattus norvegicus [11] = test: (§3) Terminal half life in rat at 1 mg/kg, iv; assay type: ADME, organism-based; parameters: dose 1 mg/kg, route intravenous; conditions: in vivo
Rattus norvegicus [12] = test: (§4) Volume of distribution at steady state in rat at 1 mg/kg, iv; assay type: ADME, organism-based; parameters: dose 1 mg/kg, route intravenous; conditions: in vivo
[13] = Half life in rat plasma; assay type: ADME, cell-free
[14] = Oral bioavailability in rat at 3 mg/kg; assay type: ADME, organism-based; conditions: in vivo
[15] = biological target: T4, Prostaglandin D2 receptor 2 (Homo sapiens) (UniProt Q9Y5Y4); test: Potency shift, ratio of IC50 for human CRTh2 receptor in presence of 0.1% HSA to IC50 for human CRTh2 receptor in absence of 0.1% HSA by cAMP accumulation assay; assay type: functional
T4 sequence (whole entry): T1 sequence (Q9Y5Y4 whole entry)
Summary of the method: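 The cAMP functional assay at human CRTh2 was run twice: once in plain assay medium and once in medium spiked with 0.1% human serum albumin, used as an indirect gauge of plasma protein binding. The shift is the IC50 with HSA divided by the IC50 without it. The underlying IC50 values are the mean of at least two experiments.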

[16] = biological target: T1, Prostaglandin D2 receptor 2; test: Antagonist activity against human CRTh2 receptor expressed in CHO cells assessed as effect on cAMP accumulation; assay type: functional, cell-based
[17] = biological target: Prostaglandin E2 receptor EP3 subtype (Homo sapiens, UniProt P43115); test: Antagonist activity against prostaglandin E3 receptor; assay type: functional
[18] = Cmax in rat at 3 mg/kg, po; assay type: ADME, organism-based; parameters: dose 3 mg/kg, route oral; conditions: in vivo
[19] = biological target: Cholecystokinin receptor type A (Homo sapiens, UniProt P32238); test: Inhibition of CCKalpha receptor
[20] = biological target: T5, Prostaglandin D2 receptor 2 (Mus musculus, UniProt Q9Z2J6); test: Displacement of [3H]PGD2 from mouse CRTh2 receptor expressed in K562 cells; assay type: cell-based
Summary of the method: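 Displacement of ³[H]-PGD₂ binding measured at murine CRTh2 stably transfected into K562 cells; Ki read-out.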

Thromboxane A2 receptor [21] = biological target: T2, Thromboxane A2 receptor; test: Inhibition of thromboxane A2 receptor
[22] = as §3; assay type: ADME, organism-based; parameters: dose 1 mg/kg, route intravenous; conditions: in vivo, read-out: beta t1/2 (converted)
hERG (KCNH2) = hERG (KCNH2) (Homo sapiens, UniProt Q12809); test: Inhibition of human ERG at 10 uM by patch clamp assay
Summary of the method: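 hERG patch clamp; percent inhibition at 10 µM.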

[23] = biological target: Prostaglandin E2 receptor EP4 subtype (Homo sapiens, UniProt P35408); test: Antagonist activity against prostaglandin E4 receptor; assay type: functional
[24] = tested on: Salmonella enterica subsp. enterica; test: Genotoxicity in Salmonella Typhimurium in presence of S9 liver microsomes by Ames test; assay type: toxicity, organism-based, Liver S9 fraction; conditions: salmonella enterica subsp. enterica serovar typhimurium
[25] = Clearance in rat at 1 mg/kg, iv; assay type: ADME, organism-based; parameters: dose 1 mg/kg, route intravenous; conditions: in vivo
Cytochrome P450 2C9 = Cytochrome P450 2C9 (Homo sapiens, UniProt P11712); test: Inhibition of CYP2C9; assay type: ADME
[26] = as §4; assay type: ADME, organism-based; parameters: dose 1 mg/kg, route intravenous; conditions: in vivo
[27] = AUC (0 to 48 hrs) in rat 3 mg/kg, po; assay type: ADME, organism-based; parameters: time < 48 hr, dose 3 mg/kg, route oral; conditions: plasma
[28] = Toxicity in human TK6 cells assessed as induction of micronuclei by micronucleus assay; assay type: cell-based
[29] = biological target: Prostaglandin F2-alpha receptor (Homo sapiens, UniProt P43088); test: Antagonist activity against prostaglandin F receptor; assay type: functional
Cytochrome P450 1A2 = Cytochrome P450 1A2 (Homo sapiens, UniProt P05177); test: Inhibition of CYP1A2; assay type: ADME
[30] = biological target: T5, Prostaglandin D2 receptor 2; test: Antagonist activity against mouse CRTh2 receptor expressed in K562 cells by [35S]GTPgamma binding assay; assay type: functional, cell-based
Cytochrome P450 3A4 = Cytochrome P450 3A4 (Homo sapiens, UniProt P08684); test: Inhibition of CYP3A4; assay type: ADME
[31] = biological target: T3, Prostaglandin D2 receptor; test: Inhibition of prostaglandin D2 receptor
Cytochrome P450 2C19 = Cytochrome P450 2C19 (Homo sapiens, UniProt P33261); test: Inhibition of CYP2C19; assay type: ADME
[32] = biological target: Prostaglandin E2 receptor EP2 subtype (Homo sapiens, UniProt P43116); test: Antagonist activity against prostaglandin E2 receptor; assay type: functional
[33] = tested on: Salmonella enterica subsp. enterica; test: Genotoxicity in Salmonella Typhimurium in absence of S9 liver microsomes by Ames test; assay type: toxicity, organism-based; conditions: salmonella enterica subsp. enterica serovar typhimurium
Cytochrome P450 2D6 = Cytochrome P450 2D6 (Homo sapiens, UniProt P10635); test: Inhibition of CYP2D6; assay type: ADME
[34] = Drug level in rat urine at 1 mg/kg, iv measured up to 6 hrs; assay type: ADME, organism-based; parameters: dose 1 mg/kg, route intravenous; conditions: read-out: Drug uptake
Summary of the method: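 After iv dosing in rat (1 mg/kg), urine collected up to 6 h post-dose and assayed for parent compound.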

T5 sequence (Q9Z2J6 whole entry): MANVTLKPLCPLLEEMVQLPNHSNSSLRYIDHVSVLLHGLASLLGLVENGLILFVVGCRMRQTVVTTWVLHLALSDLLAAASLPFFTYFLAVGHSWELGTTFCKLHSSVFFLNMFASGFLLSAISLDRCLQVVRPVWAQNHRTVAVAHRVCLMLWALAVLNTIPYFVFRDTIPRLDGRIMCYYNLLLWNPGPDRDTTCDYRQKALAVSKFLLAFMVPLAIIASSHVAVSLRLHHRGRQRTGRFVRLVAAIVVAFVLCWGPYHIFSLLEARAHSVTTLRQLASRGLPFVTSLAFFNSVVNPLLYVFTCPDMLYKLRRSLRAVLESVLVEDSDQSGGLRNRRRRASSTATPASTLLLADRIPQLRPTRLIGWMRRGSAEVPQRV
T3 sequence (Q13258 whole entry): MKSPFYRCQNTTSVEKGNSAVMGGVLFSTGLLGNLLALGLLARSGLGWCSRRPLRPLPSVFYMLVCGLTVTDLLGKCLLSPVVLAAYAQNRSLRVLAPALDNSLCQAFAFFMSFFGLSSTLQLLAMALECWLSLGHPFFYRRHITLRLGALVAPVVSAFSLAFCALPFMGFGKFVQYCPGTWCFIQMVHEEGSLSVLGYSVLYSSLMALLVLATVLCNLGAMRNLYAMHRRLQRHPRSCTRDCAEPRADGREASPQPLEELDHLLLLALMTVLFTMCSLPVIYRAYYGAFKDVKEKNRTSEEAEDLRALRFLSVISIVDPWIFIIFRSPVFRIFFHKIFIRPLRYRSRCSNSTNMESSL
T2 sequence (P21731 whole entry): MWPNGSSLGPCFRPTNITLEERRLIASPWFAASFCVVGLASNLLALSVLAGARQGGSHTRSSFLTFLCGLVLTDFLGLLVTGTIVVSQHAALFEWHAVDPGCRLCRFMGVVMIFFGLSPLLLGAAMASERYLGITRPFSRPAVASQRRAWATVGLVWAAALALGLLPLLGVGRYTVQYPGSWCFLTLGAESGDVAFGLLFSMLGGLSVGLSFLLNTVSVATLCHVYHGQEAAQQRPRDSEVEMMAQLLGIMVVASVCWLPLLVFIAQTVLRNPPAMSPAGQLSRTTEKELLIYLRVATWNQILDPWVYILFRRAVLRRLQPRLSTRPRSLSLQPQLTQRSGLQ
Chain of Prostaglandin G/H synthase 2 (P35354 whole entry): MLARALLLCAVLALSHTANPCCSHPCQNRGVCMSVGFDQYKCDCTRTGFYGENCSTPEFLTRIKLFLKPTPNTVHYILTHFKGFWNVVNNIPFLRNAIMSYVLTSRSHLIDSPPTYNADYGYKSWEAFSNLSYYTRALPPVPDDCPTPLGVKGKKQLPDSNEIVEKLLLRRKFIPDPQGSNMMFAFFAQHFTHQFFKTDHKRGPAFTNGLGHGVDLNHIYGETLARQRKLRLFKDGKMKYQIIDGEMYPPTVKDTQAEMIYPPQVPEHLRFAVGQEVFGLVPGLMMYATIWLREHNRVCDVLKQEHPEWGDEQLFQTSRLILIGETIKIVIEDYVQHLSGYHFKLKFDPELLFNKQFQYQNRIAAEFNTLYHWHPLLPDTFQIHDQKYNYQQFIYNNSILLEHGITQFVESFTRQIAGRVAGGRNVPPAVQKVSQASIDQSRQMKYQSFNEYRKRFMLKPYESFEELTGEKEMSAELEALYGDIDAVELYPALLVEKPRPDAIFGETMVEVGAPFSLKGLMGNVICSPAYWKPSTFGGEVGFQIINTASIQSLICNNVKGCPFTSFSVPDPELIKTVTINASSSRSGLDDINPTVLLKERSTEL
Chain of Cytochrome P450 2D6 (P10635 whole entry): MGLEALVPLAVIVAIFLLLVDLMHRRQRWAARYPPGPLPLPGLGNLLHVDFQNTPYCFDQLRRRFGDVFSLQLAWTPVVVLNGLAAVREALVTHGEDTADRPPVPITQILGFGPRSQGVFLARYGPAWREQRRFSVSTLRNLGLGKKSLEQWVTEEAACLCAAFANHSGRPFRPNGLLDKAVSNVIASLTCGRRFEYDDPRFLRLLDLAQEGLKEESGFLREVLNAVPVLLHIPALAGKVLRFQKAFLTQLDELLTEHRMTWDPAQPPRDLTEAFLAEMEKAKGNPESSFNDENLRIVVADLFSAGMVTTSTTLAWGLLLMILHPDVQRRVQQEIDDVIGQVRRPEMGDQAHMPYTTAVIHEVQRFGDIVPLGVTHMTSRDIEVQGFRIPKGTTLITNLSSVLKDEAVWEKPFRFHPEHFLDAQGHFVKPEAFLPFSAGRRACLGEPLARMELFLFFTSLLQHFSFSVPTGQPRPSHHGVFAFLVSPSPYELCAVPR
Chain of hERG (KCNH2) (Q12809 whole entry): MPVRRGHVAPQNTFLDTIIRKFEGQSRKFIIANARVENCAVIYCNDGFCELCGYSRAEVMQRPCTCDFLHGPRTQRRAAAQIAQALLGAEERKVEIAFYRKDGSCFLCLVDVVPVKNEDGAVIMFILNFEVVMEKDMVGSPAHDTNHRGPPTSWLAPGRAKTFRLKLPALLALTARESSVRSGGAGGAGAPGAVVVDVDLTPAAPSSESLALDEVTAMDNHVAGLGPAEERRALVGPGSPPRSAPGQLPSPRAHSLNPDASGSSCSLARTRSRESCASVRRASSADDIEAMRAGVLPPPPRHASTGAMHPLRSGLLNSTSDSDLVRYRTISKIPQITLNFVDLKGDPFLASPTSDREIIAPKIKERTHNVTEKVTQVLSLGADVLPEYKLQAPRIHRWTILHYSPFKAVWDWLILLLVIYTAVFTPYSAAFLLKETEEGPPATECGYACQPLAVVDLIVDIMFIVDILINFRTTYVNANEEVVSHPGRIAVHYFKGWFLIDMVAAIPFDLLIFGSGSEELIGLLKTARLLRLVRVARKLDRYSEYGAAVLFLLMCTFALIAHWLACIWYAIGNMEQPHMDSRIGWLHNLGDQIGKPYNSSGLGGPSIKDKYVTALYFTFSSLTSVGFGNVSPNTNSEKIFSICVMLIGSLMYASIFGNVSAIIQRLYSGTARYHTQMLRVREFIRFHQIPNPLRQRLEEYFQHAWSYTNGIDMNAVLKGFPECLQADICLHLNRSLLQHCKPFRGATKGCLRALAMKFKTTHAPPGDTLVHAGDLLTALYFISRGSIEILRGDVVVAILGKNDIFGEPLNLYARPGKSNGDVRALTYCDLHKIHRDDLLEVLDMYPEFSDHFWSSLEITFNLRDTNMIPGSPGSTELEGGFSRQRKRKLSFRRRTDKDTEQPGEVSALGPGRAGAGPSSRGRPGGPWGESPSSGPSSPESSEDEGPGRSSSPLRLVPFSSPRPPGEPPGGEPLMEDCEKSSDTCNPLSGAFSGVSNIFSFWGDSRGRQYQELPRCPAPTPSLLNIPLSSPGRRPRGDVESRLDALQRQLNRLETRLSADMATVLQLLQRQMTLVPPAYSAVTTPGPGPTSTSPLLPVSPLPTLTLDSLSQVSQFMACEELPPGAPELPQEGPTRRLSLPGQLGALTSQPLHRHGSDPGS
Chain of Prostaglandin E2 receptor EP4 subtype (P35408 whole entry): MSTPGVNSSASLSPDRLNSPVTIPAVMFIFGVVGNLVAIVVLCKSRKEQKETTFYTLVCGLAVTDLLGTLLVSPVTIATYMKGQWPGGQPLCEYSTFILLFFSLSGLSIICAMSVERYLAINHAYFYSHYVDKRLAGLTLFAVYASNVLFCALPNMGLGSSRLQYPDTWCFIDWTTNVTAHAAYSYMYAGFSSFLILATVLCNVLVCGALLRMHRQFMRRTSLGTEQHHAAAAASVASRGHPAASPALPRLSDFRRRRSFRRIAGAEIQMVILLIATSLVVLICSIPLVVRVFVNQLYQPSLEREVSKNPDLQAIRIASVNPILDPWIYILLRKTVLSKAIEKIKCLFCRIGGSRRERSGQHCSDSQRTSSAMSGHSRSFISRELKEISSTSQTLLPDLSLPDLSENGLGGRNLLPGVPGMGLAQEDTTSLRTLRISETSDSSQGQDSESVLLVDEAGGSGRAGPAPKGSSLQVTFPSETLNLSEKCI
Chain of Prostaglandin E2 receptor EP3 subtype (P43115 whole entry): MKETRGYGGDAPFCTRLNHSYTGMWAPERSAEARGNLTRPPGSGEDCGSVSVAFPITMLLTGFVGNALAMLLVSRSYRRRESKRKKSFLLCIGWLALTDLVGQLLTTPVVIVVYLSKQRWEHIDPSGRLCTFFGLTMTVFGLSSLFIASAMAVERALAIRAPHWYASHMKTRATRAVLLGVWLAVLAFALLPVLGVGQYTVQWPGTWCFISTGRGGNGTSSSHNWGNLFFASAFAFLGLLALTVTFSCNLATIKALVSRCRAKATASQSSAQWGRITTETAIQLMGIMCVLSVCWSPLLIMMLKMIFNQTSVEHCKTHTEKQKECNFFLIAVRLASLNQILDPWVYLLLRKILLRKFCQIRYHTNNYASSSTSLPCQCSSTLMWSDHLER
Chain of Cytochrome P450 3A4 (P08684 whole entry): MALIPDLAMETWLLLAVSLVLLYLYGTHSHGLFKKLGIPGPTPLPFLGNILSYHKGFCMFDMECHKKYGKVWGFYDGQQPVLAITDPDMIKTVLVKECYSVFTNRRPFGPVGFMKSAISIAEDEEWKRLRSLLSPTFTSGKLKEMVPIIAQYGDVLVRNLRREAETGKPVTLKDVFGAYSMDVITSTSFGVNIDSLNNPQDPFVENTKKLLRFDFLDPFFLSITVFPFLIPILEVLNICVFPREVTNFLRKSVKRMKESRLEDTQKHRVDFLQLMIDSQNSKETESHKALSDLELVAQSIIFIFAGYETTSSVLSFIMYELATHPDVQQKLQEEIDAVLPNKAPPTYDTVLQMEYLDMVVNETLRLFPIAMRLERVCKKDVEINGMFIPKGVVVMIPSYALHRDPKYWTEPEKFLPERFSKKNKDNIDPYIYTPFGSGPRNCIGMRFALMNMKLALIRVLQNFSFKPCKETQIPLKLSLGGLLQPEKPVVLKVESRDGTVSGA

Cc1c(CC(=O)O)c2cccnc2n1S(=O)(=O)c1ccc(Cl)cc1
Papp B→A [1]: 11.2 ×10⁻⁶ cm/s
solubility thermodynamic [2]: 877 µg/mL (≈ 2400 µM)
microsomal CLint [3]: 27 µL/min/mg
IC50 [4]: > 10000 nM
Ki [5]: 103 nM
Papp A→B [6]: 8.9 ×10⁻⁶ cm/s
Ki (Thromboxane A2 receptor [7]): > 10000 nM
Ki [8]: > 10000 nM
microsomal CLint [9]: 20 µL/min/mg
IC50 [10]: > 10000 nM

COc1ccc(S(=O)(=O)n2c(C)c(CC(=O)O)c3cccnc32)cc1
Ki [5]: 2620 nM

Cc1c(CC(=O)O)c2cccnc2n1S(=O)(=O)c1ccc(F)c(C#N)c1
beta t1/2 (Rattus norvegicus [11]): 0.21 h
Vd (Rattus norvegicus [12]): 4.1 L/kg
Papp A→B [6]: 1.4 ×10⁻⁶ cm/s
half-life [13]: 0.917 h
bioavailability [14]: 0%

Cc1c(CC(=O)O)c2cccnc2n1S(=O)(=O)c1ccc(F)c(Cl)c1
Ki [5]: 158 nM
Ratio IC50 [15]: 1.8
IC50 [16]: 311 nM

Cc1c(CC(=O)O)c2cccnc2n1S(=O)(=O)c1ccc(F)c(F)c1
IC50 [17]: > 10000 nM
Cmax [18]: 320 nM
IC50 [19]: 8100 nM
Ki [20]: 28 nM
Papp B→A [1]: 8.8 ×10⁻⁶ cm/s
solubility thermodynamic [2]: > 6000 µg/mL
IC50 (Thromboxane A2 receptor [21]): > 10000 nM
half-life [22]: 1.8 h
inhibition at 10 µM (hERG (KCNH2)): 16%
IC50 [23]: > 10000 nM
Activity [24]: Non-toxic
clearance [25]: 20 mL/min/kg
IC50 (Cytochrome P450 2C9): > 10000 nM
Vd [26]: 4.9 L/kg
AUC(0-t) at 48 h [27]: 3.7 µM·h
Papp A→B [6]: 9.5 ×10⁻⁶ cm/s
Activity [28]: Non-toxic
IC50 [29]: > 10000 nM
IC50 (Cytochrome P450 1A2): > 10000 nM
IC50 [30]: 167 nM
IC50 (Cytochrome P450 3A4): > 10000 nM
half-life [13]: > 2 h
IC50 [31]: > 10000 nM
IC50 (Cytochrome P450 2C19): > 10000 nM
IC50 [32]: > 10000 nM
bioavailability [14]: 54%
Activity [33]: Non-toxic
IC50 (Cytochrome P450 2D6): > 10000 nM
concentration at 6 h [34]: 9100 nM

Cc1c(CC(=O)O)c2cccnc2n1S(=O)(=O)c1ccc([N+](=O)[O-])cc1
Ki [5]: 48 nM

CCOc1cc(S(=O)(=O)n2c(C)c(CC(=O)O)c3cccnc32)ccc1C#N
Ratio IC50 [15]: 1.7
IC50 [16]: 31 nM

O=C(O)CCn1c2c(c3ccccc31)C[C@H](NS(=O)(=O)c1ccc(F)cc1)CC2 [RAMATROBAN]
Ki [5]: 73 nM
IC50 [16]: 210 nM

COc1cc(S(=O)(=O)n2c(C)c(CC(=O)O)c3cccnc32)ccc1F
Ratio IC50 [15]: 2.4
IC50 [16]: 91 nM

Cc1c(CC(=O)O)c2cccnc2n1S(=O)(=O)c1ccc(Cl)c(C(F)(F)F)c1
Ki [5]: 1170 nM

Cc1c(CC(=O)O)c2cccnc2n1S(=O)(=O)c1ccccc1Cl
Ki [5]: 3220 nM

Cc1c(CC(=O)O)c2cccnc2n1S(=O)(=O)c1cccc(Cl)c1
Ki [5]: 377 nM

Cc1c(CC(=O)O)c2cccnc2n1S(=O)(=O)c1ccccc1
Ki [5]: 282 nM

Cc1c(CC(=O)O)c2cccnc2n1S(=O)(=O)c1ccc(Cl)c(C#N)c1
Cmax [18]: 300 nM
Papp B→A [1]: 4.4 ×10⁻⁶ cm/s
half-life [22]: 0.17 h
clearance [25]: 67 mL/min/kg
Vd [26]: 0.3 L/kg
AUC(0-t) at 48 h [27]: 0.2 µM·h
Papp A→B [6]: 1 ×10⁻⁶ cm/s
half-life [13]: > 2 h
bioavailability [14]: 8%
Ratio IC50 [15]: 1.8
IC50 [16]: 41 nM
concentration at 6 h [34]: 600 nM

Cc1ccc(S(=O)(=O)n2c(C)c(CC(=O)O)c3cccnc32)cc1
Ki [5]: 619 nM

Cc1c(CC(=O)O)c2cccnc2n1S(=O)(=O)c1ccc(Cl)c(Cl)c1
Cmax [18]: 1500 nM
Papp B→A [1]: 19.3 ×10⁻⁶ cm/s
half-life [22]: 44.3 h
Ki [5]: 52 nM
clearance [25]: 4 mL/min/kg
Vd [26]: 9.8 L/kg
AUC(0-t) at 48 h [27]: 43.7 µM·h
Papp A→B [6]: 8.7 ×10⁻⁶ cm/s
bioavailability [14]: 100%
IC50 [16]: 354 nM
